# Laboratory results as given in PMC2940062 (Cancer, 2010).
# Where two headings read alike, the source gives them in different places.
# Experiments:
# [1] = Docetaxel pharmacokinetics in plasma, day 1 of cycle 1; format: in vivo; settings: human, intravenous
# How it was run: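 Patients with advanced NSCLC got a 60-min i.v. docetaxel infusion on day 1, alongside oral everolimus (5 or 7.5 mg daily) and dexamethasone premedication (8 mg twice daily for 3 days, starting the day before). Peripheral venous blood was drawn into sodium heparin on cycle 1 day 1, centrifuged (4 °C, 3000 × g, 10 min), and plasma stored at −80 °C. Validated LC-MS/MS quantitation was used, with noncompartmental t1/2.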
# [2] = single-agent docetaxel, second line NSCLC; cited from earlier work
# [3] = Everolimus pharmacokinetics in blood, cycle 1; format: in vivo, human; settings: for AUC(0-t) / Cmax: human, whole blood, oral
# How it was run: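 NSCLC patients; oral mTOR inhibitor daily on days 1–19 of 3-week cycles, with a 60-min i.v. co-drug infusion on day 1 and dexamethasone premedication. Cycle 1, days 1, 8 and 15: 2 mL venous blood into K-EDTA at 30 min pre-dose and 1, 2, 5, 8 and 24 h post-dose, frozen at −20 °C within 60 min.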
# [4] = system: recurrent or refractory NSCLC; settings: everolimus monotherapy; cited from earlier work
# [5] = single agent; cited from earlier work
smiles,measurement,setting,value
"CC(=O)O[C@@]12CO[C@@H]1C[C@H](O)[C@@]1(C)C(=O)[C@H](O)C3=C(C)[C@@H](OC(=O)[C@H](O)[C@@H](NC(=O)OC(C)(C)C)c4ccccc4)C[C@@](O)([C@@H](OC(=O)c4ccccc4)[C@H]21)C3(C)C [Docetaxel, docetaxel]",half-life,[1],9.4 ± 3.4 h
same,half-life,[1]; 60 mg/m2,16.8 h
same,AUC(0-inf),"[1]; 60 mg/m2, AUC0-∞, Day 1, everolimus 5 mg/day, docetaxel 60 mg/m^2, n=1",2.08 µM·h
same,Cmax,"[1]; 60 mg/m2, Cmax, Day 1, everolimus 5 mg/day, docetaxel 60 mg/m^2, n=1",1010 nM
same,half-life,[1]; 75 mg/m2,8.74 h
same,AUC(0-inf),"[1]; 75 mg/m2, AUC0-∞, Day 1, everolimus 5 mg/day, docetaxel 75 mg/m^2, n=3, mean (SD)",6.95 µM·h
same,AUC(0-inf),"[1]; 75 mg/m2, AUC0-∞, Day 1, everolimus 7.5 mg/day, docetaxel 75 mg/m^2, n=1",7.3 µM·h
same,Cmax,"[1]; 75 mg/m2, Cmax, Day 1, everolimus 5 mg/day, docetaxel 75 mg/m^2, n=3, mean (SD)",1610 nM
same,incidence of fever with neutropenia,[2],2–12%
same,recommended phase II dose (RP2D),"docetaxel day 1 every 3 weeks, in combination with everolimus",60 mg/m^2
"CO[C@H]1C[C@@H]2CC[C@@H](C)[C@@](O)(O2)C(=O)C(=O)N2CCCC[C@H]2C(=O)O[C@H]([C@H](C)C[C@@H]2CC[C@@H](OCCO)[C@H](OC)C2)CC(=O)[C@H](C)/C=C(\C)[C@@H](O)[C@@H](OC)C(=O)[C@H](C)C[C@H](C)/C=C/C=C/C=C/1C [Everolimus, everolimus]",Everolimus exposure (mean AUC and Cmax) versus dose,[3]; 5 and 7.5 mg/day,increased proportionally with dose
same,AUC(0-t),"[3]; 60 mg/m2, AUC0-24, Day 1, everolimus 5 mg/day, docetaxel 60 mg/m^2, n=3, mean (SD)",244 ng·h/mL
same,AUC(0-t),"[3]; 60 mg/m2, AUC0-24, Day 8, everolimus 5 mg/day, docetaxel 60 mg/m^2, n=3, mean (SD)",329 ng·h/mL
same,AUC(0-t),"[3]; 60 mg/m2, AUC0-24, Day 15, everolimus 5 mg/day, docetaxel 60 mg/m^2, n=3, mean (SD)",350 ng·h/mL
same,Cmax,"[3]; 60 mg/m2, Cmax, Day 1, everolimus 5 mg/day, docetaxel 60 mg/m^2, n=3, mean (SD)",37.7 ng/mL
same,Cmax,"[3]; 60 mg/m2, Cmax, Day 15, everolimus 5 mg/day, docetaxel 60 mg/m^2, n=3, mean (SD)",51 ng/mL
same,AUC(0-t),"[3]; 75 mg/m2, AUC0-24, Day 1, everolimus 5 mg/day, docetaxel 75 mg/m^2, n=10, mean (SD)",330 ng·h/mL
same,AUC(0-t),"[3]; 75 mg/m2, AUC0-24, Day 1, everolimus 7.5 mg/day, docetaxel 75 mg/m^2, n=4, mean (SD)",379 ng·h/mL
same,AUC(0-t),"[3]; 75 mg/m2, AUC0-24, Day 8, everolimus 5 mg/day, docetaxel 75 mg/m^2, n=6, mean (SD)",336 ng·h/mL
same,AUC(0-t),"[3]; 75 mg/m2, AUC0-24, Day 15, everolimus 5 mg/day, docetaxel 75 mg/m^2, n=6, mean (SD)",369 ng·h/mL
same,AUC(0-t),"[3]; 75 mg/m2, AUC0-24, Day 15, everolimus 7.5 mg/day, docetaxel 75 mg/m^2, n=1",772 ng·h/mL
same,Cmax,"[3]; 75 mg/m2, Cmax, Day 1, everolimus 5 mg/day, docetaxel 75 mg/m^2, n=10, mean (SD)",22.4 ng/mL
same,Cmax,"[3]; 75 mg/m2, Cmax, Day 8, everolimus 5 mg/day, docetaxel 75 mg/m^2, n=6, mean (SD)",35.8 ng/mL
same,Cmax,"[3]; 75 mg/m2, Cmax, Day 15, everolimus 5 mg/day, docetaxel 75 mg/m^2, n=6, mean (SD)",37.8 ng/mL
same,Cmax,"[3]; 75 mg/m2, Cmax, Day 15, everolimus 7.5 mg/day, docetaxel 75 mg/m^2, n=1",102 ng/mL
same,response rate,[4],5%
same,inter-patient variability in AUC,[5],33%
same,recommended phase II dose (RP2D),"everolimus days 1-19 every 3 weeks, in combination with docetaxel",5 mg PO daily
